In ChEMBL document CHEMBL1156256, “Poly(ethylene glycol) (PEG-400) as an alternative reaction solvent for the synthesis of some new 1-(4-(4'-chlorophenyl)-2-thiazolyl)-3-aryl-5-(2-butyl-4-chloro-1H-imidazol-5yl)-2-pyrazolines and their in vitro antimicrobial evaluation” (2010):
≈ marks a conversion by molar mass, not a printed value.

What was measured:
Aspergillus niger = test: Antifungal activity against Aspergillus niger MTCC 281 after 24 to 48 hrs by agar diffusion method; assay type: functional
Method in brief: (§1)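 Fungi grown on potato dextrose agar slants at 27 ± 0.2 °C for 24–48 h until sporulation. Spores suspended in sterile water with 1% Tween-80 and counted by haemocytometer (10⁶ CFU/mL). 0.1 mL spread on 2% agar PDA plates and held at 27 °C for 12 h. Wells then received 0.1 mL of compound at graded concentrations for MIC. Plates refrigerated 20 min for diffusion, then incubated at 27 ± 0.2 °C for […]. Zone read in mm. 1% DMSO used as control.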

Candida albicans = test: Antifungal activity against Candida albicans MTCC 183 after 24 to 48 hrs by agar diffusion method; assay type: functional; method in brief: as §1
Escherichia coli = test: Antibacterial activity against Escherichia coli MTCC 2939 after 24 hrs by agar diffusion method; assay type: functional; details: for MIC: Escherichia coli, MTCC 2939, 24 h
Method in brief: (§2)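 Agar well diffusion following NCCLS. Bacteria kept on nutrient agar slants at 37 ± 0.5 °C for 24 h. Nutrient agar plates seeded with 0.1 mL of culture suspension in 0.85% sterile saline (10⁵ CFU/mL). Plates incubated at 37 ± 0.5 °C for 24 h. Zone of inhibition recorded in mm, and MIC noted. 1% DMSO used as control.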

Bacillus subtilis = test: Antibacterial activity against Bacillus subtilis MTCC 441 after 24 hrs by agar diffusion method; assay type: functional; details: for MIC: Bacillus subtilis, MTCC 441, 24 h; method in brief: as §2
Salmonella enterica = test: Antibacterial activity against Salmonella typhi MTCC 98 after 24 hrs by agar diffusion method; assay type: functional, Salmonella enterica subsp. enterica serovar Typhi; details: for MIC: Salmonella enterica, MTCC 98, 24 h
Method in brief: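 NCCLS agar diffusion. Strain kept on nutrient agar slant at 37 ± 0.5 °C for 24 h. Nutrient agar plates seeded with 0.1 mL of a 10⁵ CFU/mL suspension in sterile 0.85% saline. Plates incubated at 37 ± 0.5 °C for 24 h. Read-out: zone of inhibition (mm) and MIC.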

Fusarium verticillioides = test: Antifungal activity against Fusarium moniliforme MTCC 156 after 24 to 48 hrs by agar diffusion method; assay type: functional; method in brief: as §1
Staphylococcus aureus = test: Antibacterial activity against Staphylococcus aureus MTCC 96 after 24 hrs by agar diffusion method; assay type: functional; details: for MIC: Staphylococcus aureus, MTCC 96, 24 h; method in brief: as §2
Penicillium chrysogenum = test: Antifungal activity against Penicillium chrysogenum MTCC 160 after 24 to 48 hrs by agar diffusion method; assay type: functional; method in brief: as §1
Trichoderma viride = test: Antifungal activity against Trichoderma viride MTCC 167 after 24 to 48 hrs by agar diffusion method; assay type: functional; method in brief: as §1
[1] = Fusarium verticillioides, MTCC 156
[2] = Penicillium chrysogenum, MTCC 160

| Compound | inhibition zone (IZ) (Aspergillus niger) [mm] | MIC (Aspergillus niger; Aspergillus niger, MTCC 281) [µg/mL] | inhibition zone (IZ) (Candida albicans) [mm] | MIC (Candida albicans; Candida albicans, MTCC 183) [µg/mL] | inhibition zone (IZ) (Escherichia coli) [mm] | MIC (Escherichia coli) [µg/mL] | inhibition zone (IZ) (Bacillus subtilis) [mm] | MIC (Bacillus subtilis) [µg/mL] | inhibition zone (IZ) (Salmonella enterica) [mm] | MIC (Salmonella enterica) [µg/mL] | inhibition zone (IZ) (Fusarium verticillioides) [mm] | MIC (Fusarium verticillioides; [1]) [µg/mL] | inhibition zone (IZ) (Staphylococcus aureus) [mm] | MIC (Staphylococcus aureus) [µg/mL] | inhibition zone (IZ) (Penicillium chrysogenum) [mm] | MIC (Penicillium chrysogenum; [2]) [µg/mL] | inhibition zone (IZ) (Trichoderma viride) [mm] | MIC (Trichoderma viride; Trichoderma viride, MTCC 167) [µg/mL] | also measured |
| --- | --- | --- | --- | --- | --- | --- | --- | --- | --- | --- | --- | --- | --- | --- | --- | --- | --- | --- | --- |
| CCCCc1nc(Cl)c(C2CC(c3cc(Cl)cc(Cl)c3O)=NN2c2nc(-c3ccc(Cl)cc3)cs2)[nH]1 (stereo not drawn) | 19 | 25 (≈ 43 µM) | 16 | 25 (≈ 43 µM) | 21 | 25 (≈ 43 µM) | 22 | 25 (≈ 43 µM) | 18 | 25 (≈ 43 µM) | 15 | 25 (≈ 43 µM) | 16 | 25 (≈ 43 µM) | 18 | 25 (≈ 43 µM) | 18 | 25 (≈ 43 µM) |  |
| CCCCc1nc(Cl)c(C2CC(c3cc(Br)cc(Br)c3O)=NN2c2nc(-c3ccc(Cl)cc3)cs2)[nH]1 (stereo not drawn) | 20 | 25 (≈ 37.3 µM) | 20 | 25 (≈ 37.3 µM) | 22 | 25 (≈ 37.3 µM) | 21 | 25 (≈ 37.3 µM) | 19 | 25 (≈ 37.3 µM) | 14 | 25 (≈ 37.3 µM) | 18 | 25 (≈ 37.3 µM) | 18 | 25 (≈ 37.3 µM) | 18 | 25 (≈ 37.3 µM) |  |
| CCCCc1nc(Cl)c(C2CC(c3cc(Cl)c(C)cc3O)=NN2c2nc(-c3ccc(Cl)cc3)cs2)[nH]1 (stereo not drawn) | 12 | 50 (≈ 89.1 µM) |  | > 100 | 14 | 50 (≈ 89.1 µM) |  | > 100 | 9 | 50 (≈ 89.1 µM) | 11 | 50 (≈ 89.1 µM) | 12 | 50 (≈ 89.1 µM) | 13 | 25 (≈ 44.6 µM) | 14 | 25 (≈ 44.6 µM) |  |
| CCCCc1nc(Cl)c(C2CC(c3cc(C)ccc3O)=NN2c2nc(-c3ccc(Cl)cc3)cs2)[nH]1 (stereo not drawn) | 12 | 50 (≈ 95 µM) | 10 | 50 (≈ 95 µM) | 11 | 50 (≈ 95 µM) | 12 | 50 (≈ 95 µM) |  | > 100 | 11 | 50 (≈ 95 µM) |  | > 100 |  | > 100 | 8 | 50 (≈ 95 µM) |  |
| CCCCc1nc(Cl)c(C2CC(c3cc(Cl)cc(Br)c3O)=NN2c2nc(-c3ccc(Cl)cc3)cs2)[nH]1 (stereo not drawn) | 18 | 25 (≈ 39.9 µM) | 16 | 25 (≈ 39.9 µM) | 21 | 25 (≈ 39.9 µM) | 15 | 25 (≈ 39.9 µM) | 18 | 25 (≈ 39.9 µM) | 10 | 50 (≈ 79.9 µM) | 16 | 25 (≈ 39.9 µM) | 16 | 25 (≈ 39.9 µM) | 15 | 25 (≈ 39.9 µM) |  |
| CCCCc1nc(Cl)c(C2CC(c3ccccc3O)=NN2c2nc(-c3ccc(Cl)cc3)cs2)[nH]1 (stereo not drawn) | 14 | 25 (≈ 48.8 µM) | 15 | 25 (≈ 48.8 µM) | 15 | 50 (≈ 97.6 µM) | 16 | 50 (≈ 97.6 µM) | 10 | 50 (≈ 97.6 µM) | 13 | 25 (≈ 48.8 µM) | 13 | 50 (≈ 97.6 µM) | 14 | 25 (≈ 48.8 µM) | 16 | 25 (≈ 48.8 µM) |  |
| CCCCc1nc(Cl)c(C2CC(c3ccc(N)cc3)=NN2c2nc(-c3ccc(Cl)cc3)cs2)[nH]1 (stereo not drawn) | 14 | 25 (≈ 48.9 µM) |  | > 100 | 12 | 50 (≈ 97.8 µM) | 8 | 50 (≈ 97.8 µM) |  | > 100 |  | > 100 | 10 | 50 (≈ 97.8 µM) | 10 | 50 (≈ 97.8 µM) | 12 | 50 (≈ 97.8 µM) |  |
| CCCCc1nc(Cl)c(C2CC(c3cc(C)cc(Br)c3O)=NN2c2nc(-c3ccc(Cl)cc3)cs2)[nH]1 (stereo not drawn) | 10 | 50 (≈ 82.6 µM) | 12 | 25 (≈ 41.3 µM) | 16 | 25 (≈ 41.3 µM) | 14 | 50 (≈ 82.6 µM) | 12 | 50 (≈ 82.6 µM) | 9 | 50 (≈ 82.6 µM) | 12 | 50 (≈ 82.6 µM) | 13 | 50 (≈ 82.6 µM) | 14 | 25 (≈ 41.3 µM) |  |
| CCCCc1nc(Cl)c(C2CC(c3cc(I)cc(I)c3O)=NN2c2nc(-c3ccc(Cl)cc3)cs2)[nH]1 (stereo not drawn) | 19 | 25 (≈ 32.7 µM) | 18 | 25 (≈ 32.7 µM) | 20 | 25 (≈ 32.7 µM) | 20 | 25 (≈ 32.7 µM) | 18 | 25 (≈ 32.7 µM) | 16 | 25 (≈ 32.7 µM) | 16 | 25 (≈ 32.7 µM) | 16 | 25 (≈ 32.7 µM) | 20 | 25 (≈ 32.7 µM) |  |
| CCCCc1nc(Cl)c(C2CC(c3cc(Cl)cc(I)c3O)=NN2c2nc(-c3ccc(Cl)cc3)cs2)[nH]1 (stereo not drawn) | 15 | 25 (≈ 37.2 µM) | 15 | 25 (≈ 37.2 µM) | 20 | 25 (≈ 37.2 µM) | 21 | 25 (≈ 37.2 µM) | 16 | 25 (≈ 37.2 µM) | 12 | 25 (≈ 37.2 µM) | 18 | 25 (≈ 37.2 µM) | 14 | 25 (≈ 37.2 µM) | 16 | 25 (≈ 37.2 µM) |  |
| NYSTATIN | 18 |  | 18 |  |  |  |  |  |  |  | 16 |  |  |  | 16 |  | 18 |  | MIC (Aspergillus niger): 25 µg/mL; MIC (Candida albicans): 25 µg/mL; MIC (Fusarium verticillioides): 25 µg/mL; MIC (Penicillium chrysogenum): 25 µg/mL; MIC (Trichoderma viride): 25 µg/mL |
| CCCCc1nc(Cl)c(C2CC(c3ccc(Cl)cc3)=NN2c2nc(-c3ccc(Cl)cc3)cs2)[nH]1 (stereo not drawn) | 12 | 50 (≈ 94.2 µM) | 14 | 25 (≈ 47.1 µM) | 16 | 25 (≈ 47.1 µM) | 14 | 50 (≈ 94.2 µM) | 10 | 50 (≈ 94.2 µM) | 11 | 50 (≈ 94.2 µM) | 12 | 50 (≈ 94.2 µM) | 10 | 50 (≈ 94.2 µM) | 11 | 50 (≈ 94.2 µM) |  |
| CN(C)[C@@H]1C(O)=C(C(N)=O)C(=O)[C@@]2(O)C(O)=C3C(=O)c4c(O)cccc4[C@@](C)(O)[C@H]3C[C@@H]12 [TETRACYCLINE] |  |  |  |  | 30 | 25 (≈ 56.3 µM) | 32 | 25 (≈ 56.3 µM) | 28 | 25 (≈ 56.3 µM) |  |  | 30 | 25 (≈ 56.3 µM) |  |  |  |  |  |
